{"data": "Measurements pooled from the literature", "target": "Cytoplasmic tyrosine-protein kinase BMX (BMX, Homo sapiens, UniProt P51813)", "effect on": "enzyme activity", "action": "inhibitor", "Sequence (P51813 1-675, as in one of the studies)": "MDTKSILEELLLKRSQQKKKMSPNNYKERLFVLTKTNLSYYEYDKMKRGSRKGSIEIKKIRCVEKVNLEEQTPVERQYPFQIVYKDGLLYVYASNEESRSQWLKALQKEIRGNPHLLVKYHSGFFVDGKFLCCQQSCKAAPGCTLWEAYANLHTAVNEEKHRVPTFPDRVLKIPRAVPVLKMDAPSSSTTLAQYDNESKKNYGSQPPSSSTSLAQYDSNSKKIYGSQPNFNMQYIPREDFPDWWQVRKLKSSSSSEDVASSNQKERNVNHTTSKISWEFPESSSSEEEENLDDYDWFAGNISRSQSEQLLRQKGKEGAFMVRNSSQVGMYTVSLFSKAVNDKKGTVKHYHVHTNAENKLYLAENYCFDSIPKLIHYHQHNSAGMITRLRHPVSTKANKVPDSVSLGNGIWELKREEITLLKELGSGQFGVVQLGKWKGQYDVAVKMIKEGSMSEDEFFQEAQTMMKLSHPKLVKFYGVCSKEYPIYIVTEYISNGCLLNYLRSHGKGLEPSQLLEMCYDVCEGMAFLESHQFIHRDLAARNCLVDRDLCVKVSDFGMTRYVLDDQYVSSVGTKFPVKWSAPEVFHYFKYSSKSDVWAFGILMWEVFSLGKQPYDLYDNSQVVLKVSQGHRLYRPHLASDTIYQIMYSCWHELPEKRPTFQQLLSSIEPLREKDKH", "note": "Protocols differ between the studies behind these lines."}
{"Compound": "Nc1ncnc2occ(-c3ccc(NC(=O)Nc4cc(C(F)(F)F)ccc4F)cc3)c12", "conditions": "20 µM", "remaining activity": "0.5%"}
{"Compound": "Cc1ccc(C(=O)Nc2ccc(CN3CCN(C)CC3)c(C(F)(F)F)c2)cc1C#Cc1cnc2cccnn12", "conditions": "23.5 nM", "remaining activity": "47%"}
{"Compound": "CCN(CC)c1ccc(C2=NNC(=O)CC2C)cc1[N+](=O)[O-] (stereo not drawn)", "conditions": "10 µM", "remaining activity": "96%"}
{"Compound": "CC(C)(C)c1nc(-c2cccc(NS(=O)(=O)c3c(F)cccc3F)c2F)c(-c2ccnc(N)n2)s1", "test": "radiometric", "conditions": "1 µM", "remaining activity": "75%"}
{"Compound": "CC(C)(O)[C@H]1CC[C@H](Nc2ccc3ncc(-c4cccc(C(F)(F)F)c4)n3n2)CC1", "conditions": "1 µM", "remaining activity": "71.5%"}
{"Compound": "O=C(O)c1ccc2c3c1cccc3c(=O)n1c3ccccc3nc21", "conditions": "0.5 µM", "remaining activity": "96.4%"}
{"Compound": "CC(C)(C)c1nc2c(s1)c1nc(N)ncc1c1ccc(NS(=O)(=O)c3c(F)cccc3F)c(F)c12", "test": "radiometric", "conditions": "1 µM", "remaining activity": "87%"}
{"Compound": "CCCOc1ccc(OC)c(F)c1C(=O)c1ccc(C(=O)N[C@@H]2CNC[C@H]2NC(=O)c2ccc3[nH]ncc3c2)cc1", "conditions": "10 µM", "remaining activity": "87%"}
{"Compound": "Cc1sc(C(=O)NC2COC2)cc1-n1cc(NC(=O)Nc2c(F)cccc2Cl)cn1", "conditions": "10 µM", "remaining activity": "92.9%"}
{"Compound": "COc1ccc(C(=O)Nc2sc3c(c2C(N)=O)CCCC3)cc1OC", "conditions": "0.5 µM", "remaining activity": "89.8%"}
{"Compound": "Cc1cnc(NC2CCOCC2)nc1-n1cnc(C(=O)NC(CN)c2cc(F)cc(Cl)c2)c1 (stereo not drawn)", "test": "radiometric", "conditions": "1 µM", "remaining activity": "117%"}
{"Compound": "COc1cc2ncc(-c3ccccc3)nc2cc1OC", "conditions": "0.5 µM", "remaining activity": "92.2%"}
{"Compound": "COc1cc(Cl)c(C(=O)N[C@@H](CN[C@H]2CC[C@@H](N)CC2)Cc2ccc(C#N)cc2)cc1-c1ccc(CN[C@H](C)c2ccc(C)cc2)o1", "conditions": "1 µM", "remaining activity": "72%"}
{"Compound": "O=C(Nc1cnn(-c2csc(C(=O)NC3COC3)c2)c1)Nc1c(F)cccc1Cl", "conditions": "5 µM", "remaining activity": "96.8%"}
{"Compound": "CCN(CC)CCNC(=O)c1c(C)[nH]c(/C=C2\\C(=O)Nc3ccc(Cl)cc32)c1C", "conditions": "0.5 µM", "remaining activity": "99.3%"}
